HTR2A ag: agonists of mouse serotonin 5-HT2A receptor (HTR2A) | P35363 | CHO-K1 mHTR2A beta-arrestin complementation, luminescence; percent of 30 µM serotonin response | activation, % at 7.6 µM | 360,000 tested, 0.66% active | AID 624169;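 active = activation above a run cutoff, the mean activation of all tested compounds plus 3 SD, cut at about 14% in these data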;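 note: 0% = plate median of compound wells and 100% = 30 µM serotonin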
CCR6 antagonist: blocks CCL20-driven beta-arrestin recruitment at human CCR6 | inhibition, % at 20 µM | AID 493098 | P51684 | 340,000 tested, 0.49% active | CHO-K1 CCR6 PathHunter beta-arrestin, luminescence, CCL20-stimulated;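 active = compounds whose inhibition of the agonist-driven luminescence signal at 20 µM reaches about 50%, limit read from the data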;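 note: cells stimulated with CCL20 at 14 nM final; plate controls were DMSO with CCL20 for no effect and DMSO without agonist for full effect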
CXCR6 block: inhibitors of human CXCR6 receptor | O00574 | CHO-K1 PathHunter CXCR6 beta-arrestin, luminescence | inhibition, % at 20 µM | 360,000 tested, 0.36% active | AID 602244; in the data active = inhibition above about 34%, passing the limit was not always enough;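 note: antagonist mode with CXCL16 agonist at 10 nM final; 0% = 10 nM CXCL16 with DMSO and 100% = unstimulated wells without agonist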
Target sequence (O00574 whole entry, looked up): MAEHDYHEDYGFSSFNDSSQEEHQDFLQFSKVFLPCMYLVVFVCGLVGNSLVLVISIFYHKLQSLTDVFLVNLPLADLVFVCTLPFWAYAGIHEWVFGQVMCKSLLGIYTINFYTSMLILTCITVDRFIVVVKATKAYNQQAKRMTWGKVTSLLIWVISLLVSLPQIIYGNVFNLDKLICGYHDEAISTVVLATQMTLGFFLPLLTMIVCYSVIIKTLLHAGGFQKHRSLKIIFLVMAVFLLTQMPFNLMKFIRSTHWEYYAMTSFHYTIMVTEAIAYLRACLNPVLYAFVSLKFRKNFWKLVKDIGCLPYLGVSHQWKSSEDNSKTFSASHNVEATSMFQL
APJ antag: blocks the human apelin receptor APJ; CHO-K1 APJ beta-arrestin complementation, luminescence; AID 2521; 330,000 tested, 0.32% active; P35414; inhibition, % at 20 µM;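 active = inhibition above about 40% at 20 µM, limit read from the data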;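 note: cells challenged with 10 nM apelin-13 agonist together with compound; plate controls were apelin-13 plus DMSO wells for no effect and DMSO wells lacking apelin-13 for full effect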
EBI2 block: antagonists of human EBI2 receptor. EBI2 beta-arrestin recruitment, luminescence, 7a,25-OHC stimulated. inhibition, % at 5 µM. 360,000 tested, 0.81% active. AID 651636; in the data active = inhibition above about 38%;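 note: enzyme fragment complementation signal reports receptor beta-arrestin coupling in cells; 0% = agonist plus DMSO wells and 100% = wells without agonist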
APJ agonist: APJ receptor agonism; CHO-K1 APJ PathHunter beta-arrestin, luminescence; 0% DMSO wells, 100% apelin; activation, % at 20 µM; 330,000 tested, 0.11% active; AID 2520;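 active = activation more than six SD over the plate average, tested at 20 µM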;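 note: 0% = DMSO alone and 100% = apelin-13 at 10 nM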
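Assay system: CHO-K1 cells stably expressing ProLink-tagged human APJ and arrestin–beta-gal acceptor. Compound dosing: 20 µM single point, 1% DMSO. Times: 16-18 h seeding, 90 min dark compound exposure, 60 min detection. Detection: beta-gal luminescence. Evaluation: APJ–arrestin association signal. Controls: negative DMSO alone, positive Apelin-13 at 10 nM.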
APJ antag confirm: APJ receptor antagonism confirmation. APJ beta-arrestin recruitment, luminescence, antagonist mode. 950 tested, 66% active. inhibition, % at 20 µM. shares compounds with APJ antag; in the data active = inhibition above about 50%
An asterisk follows results filed as active; · = no result given. Rows were chosen to be rich in hits. Some 2.1% of all compounds tested hit in one or more screens of this group.

SMILES	HTR2A ag	CCR6 antagonist	CXCR6 block	APJ antag	EBI2 block	APJ agonist	APJ antag confirm
CCNC(=O)C1(C)CCCN(C(=O)C2(c3ccc(Cl)cc3)CCCC2)C1 (stereo not drawn)	-1	·	9	·	7	·	·
C/C(=N\NS(=O)(=O)c1c(C)cc(C)cc1C)c1ccncc1	-3	-5	2	4	-15	-3	·
CC(=O)Nc1ccc(NCc2cccs2)cc1	1	10	-9	104*	-14	0	-2
Cc1cccc(N=Nc2ccc(O)c3ncccc23)c1	-4	33	37	42*	32	-12	83*
COc1ccc(S(=O)(=O)N2CCCC2CNC(=O)C(=O)NCCc2ccccc2)cc1 (stereo not drawn)	2	-7	-4	11	8	5	·
CCC1=NN(C(=O)c2ccc(Cl)cc2)C(O)(c2ccccc2)C1 (stereo not drawn)	-5	48	33	41*	11	-3	48
O=C(CN1C(=O)C2C3CC(C(Br)C3Br)C2C1=O)OCC(=O)c1cccc([N+](=O)[O-])c1 (stereo not drawn)	-1	42	26	44*	5	-7	59*
CC(C)(C)C1C/C(=C/c2ccccn2)C(=O)/C(=C/c2ccccn2)C1 (stereo not drawn)	7	65*	32	45*	18	-8	46
CCOC(=O)c1c(NC(=O)c2ccco2)n(C2CCCCC2)c2nc3ccccc3nc12	0	42	23	58*	19	-19	9
N#CC(c1ccc(Cl)cc1)c1ccc2c(C(F)(F)F)cc(C(F)(F)F)nc2n1 (stereo not drawn)	-1	56*	45*	47*	4	-6	76*
Cc1nn(CCC(=O)NNC(=S)NCC(C)C)c(C)c1Br	-26	53*	38	77*	22	-14	115*
CCN(CC)C(=O)C1=C(C)N(Cc2ccc(F)cc2)C(=O)C(CC(=O)NCCN2CCOCC2)C1 (stereo not drawn)	0	·	7	·	1	·	·
Cc1cc(C)c2nc3sc(C(=O)N4CCOCC4)c(N)c3cc2c1	-4	10	2	44*	33	-10	30
O=C(Nc1cccc(OC(F)(F)F)c1)[C@@H]1O[C@H](CO)[C@H](O)[C@H](O)[C@H]1O	-2	·	3	·	-7	·	·
CCOC(=O)C1=C(C)N=c2s/c(=C/c3cccc([N+](=O)[O-])c3O)c(=O)n2C1c1cc(OC)c(OC)c(OC)c1 (stereo not drawn)	2	55*	34	40*	-1	-7	90*
COc1cc(OC)c(C(=O)CCC(=O)O)cc1OC	-1	-1	0	5	-11	-3	·
Nc1nc2ccccc2cc1C(=O)NCCCCc1ccccc1	-2	·	-6	·	-5	·	·
O=C1c2ccccc2-c2nnc(-c3ccccc3)cc21	-6	56*	29	53*	70*	-13	143*
CCCCn1c(NC(=O)c2ccccc2Cl)c(C#N)c2nc3ccccc3nc21	8	28	6	43*	1	-13	36
CCOC(=O)CCCN(c1[nH]c(C)c(C)c1C#N)S(=O)(=O)c1ccc(C)cc1	-1	·	-2	·	-8	·	·
Nc1[nH]c2cc([N+](=O)[O-])ccc2c1-c1ccccn1	-2	49	34	47*	20	-7	100*
O=C(Cc1cccc(NC(=O)C2CCCN(C(=O)C3CCCCC3)C2)c1)Nc1ccc(C(=O)N2CCCCC2)cc1 (stereo not drawn)	0	9	4	·	-7	·	·
Cn1c(=O)[nH]c(=O)c2c1nc(N1CCNCC1)n2Cc1cccc2ccccc12	-3	54*	45*	41*	13	-12	92*
NC(N)=N/N=C/c1ccccc1	1	-3	2	-1	-3	-4	·
COc1ccc(NC(=O)/C(Cl)=C(/Cl)S(=O)Cc2ccc(Cl)cc2)cn1 (stereo not drawn)	-10	100*	100*	83*	71*	-5	105*
SMILES	HTR2A ag	CCR6 antagonist	CXCR6 block	APJ antag	EBI2 block	APJ agonist	APJ antag confirm
COc1ccc2[nH]cc(CCn3ccc(=O)c(C)c3C)c2c1	2	3	5	-23	4	-1	·
Cc1cccc(C(=O)Nc2ccc(C(=O)/C=C/c3ccncc3)cc2)c1	-4	41	59*	41*	41	2	77*
O=c1c2cc(Br)ccc2[nH]c(=S)n1Cc1ccccn1	-3	56*	51*	59*	12	-7	93*
CC[N+](CC)(CC#Cc1ccccc1)CC(=O)c1ccc(Cl)cc1	-2	69*	23	77*	0	-4	22
Cc1ccc(S(=O)(=O)C[C@@H]2OC[C@H](CO)N2S(=O)(=O)c2ccc(C)cc2)cc1	2	·	·	·	-1	·	·
COc1ccc2cc(CO)n(C)c2c1	-5	-3	-10	-6	4	1	·
COCCc1ccc(OC2(C)CCN(Cc3cccn3-c3nccs3)C2)cc1 (stereo not drawn)	-1	·	2	·	-5	·	·
O=C(CCc1ccccc1)OCC(=O)c1cccc([N+](=O)[O-])c1	7	42	16	66*	8	-8	64*
Cc1ccccc1NCC(=O)c1ccc(Br)cc1	4	49	22	46*	9	-14	99*
C=CCN1C=CC(=CC=C(C#N)C#N)C=C1	6	13	13	16	15	1	·
CCCOc1ccc(C(=O)NNC(=S)NC(=O)CC)cc1	-3	78*	48*	54*	-2	-9	94*
CCOC(=O)CC1C(=O)NCCN1C(=S)NC(=O)c1ccc(C)c(Br)c1 (stereo not drawn)	1	·	5	·	-2	·	·
Cc1cc(=O)n2nc(N3CCCC(C(=O)NCc4ccco4)C3)sc2n1 (stereo not drawn)	-2	-2	5	50*	5	-4	16
S=C(NNC(=S)Nc1ccc(Cl)cc1)NNc1ccccc1	5	·	22	·	32	·	·
Cc1ccc(C)c(N=Nc2ccc(O)c3ncccc23)c1	-5	63*	5	45*	12	-9	74*
COc1nc(Nc2cccc(C)c2)nc(N2CCCCC2)n1	5	12	-5	10	-14	-4	·
Cc1nn(CCC(=O)NNC(=S)Nc2ccccc2)c(C)c1Br	-26	27	8	47*	5	-12	100*
